Bioassay records deposited in PubChem by Broad Institute.
SR-BI HDL uptake: inhibitors of SR-BI mediated HDL lipid uptake, primary screen, ldlA[mSR-BI] cells, fluorescence, single point. ldlA[mSR-BI] CHO cells, DiI-HDL uptake fluorescence, 3 h. inhibition, % at 12.5 µM. hit rate 0.96% among 320,000;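 active means mean replicate inhibition of at least 70% and a set share of replicates each scoring 70 or more; inconclusive means meets just one of the two criteria; inactive means fails both criteria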;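 further: 0% = median of neutral control wells and 100% = median of positive control wells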
GSK3B inh: human GSK3beta kinase inhibitors, primary screen, biochemical, cell-free homogeneous, HTS. Glycogen synthase kinase-3 beta (Homo sapiens), P49841. GST-GSK3beta kinase, ADP-Glo luminescence, 60 min; hits give low values. activity score (negative = inhibition), % at 10 µM. hit rate 0.038% among 300,000;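 active means more than half of replicate wells score below -50%, meaning over 50% inhibition versus plate controls; inconclusive means some replicates but at most half score below -50%; inactive means no replicate scores below -50%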;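 further: 0% = median DMSO wells and -100% = median GW8510 positive control wells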
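test system = GST-tagged human GSK3beta kinase, cell-free | reagent = 25 µM ATP with peptide substrate | dosing = one dose of 10 µM per compound | schedule = 60 min reaction, RT | detection = luminescent ADP-Glo measurement of ADP formed | control set = DMSO neutral wells and GW8510 at 20 µM as positive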
CDK5 p35 inh: inhibitors of human CDK5/p35 kinase, primary screen, biochemical, single concentration; inhibition, % at 10 µM; Recombinant CDK5/p35, ADP-Glo luminescence, 60 min; hit rate 0.01% among 330,000; Cyclin-dependent kinase 5 (Homo sapiens) + Cyclin-dependent kinase 5 activator 1 (Homo …;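 active means highest replicate inhibition of at least 50% and at least 75% of replicates reaching 50%; inconclusive means only one of the two criteria met; inactive means both criteria failed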;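 further: plate controls were DMSO neutral control for no effect and GW8510 at 10 µM for full effect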
GSK3A inh: blockers of GSK3A enzyme activity – biochemical, luminescence, cell-free homogeneous, HTS, primary screen; GSK-3 alpha kinase, ADP-Glo luminescence, 60 min; inhibition, % at 10 µM; hit rate 0.1% among 320,000;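 active means more than half of replicates show inhibition above 20%; inconclusive means some but at most half of replicates above 20% inhibition; inactive means no replicate shows inhibition above 20%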;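 further: GST-tagged GSK-3 alpha with peptide substrate and 25 µM ATP; 0% = DMSO neutral wells and 100% = GW8510 positive control wells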
Target sequence (P49840 whole entry, looked up): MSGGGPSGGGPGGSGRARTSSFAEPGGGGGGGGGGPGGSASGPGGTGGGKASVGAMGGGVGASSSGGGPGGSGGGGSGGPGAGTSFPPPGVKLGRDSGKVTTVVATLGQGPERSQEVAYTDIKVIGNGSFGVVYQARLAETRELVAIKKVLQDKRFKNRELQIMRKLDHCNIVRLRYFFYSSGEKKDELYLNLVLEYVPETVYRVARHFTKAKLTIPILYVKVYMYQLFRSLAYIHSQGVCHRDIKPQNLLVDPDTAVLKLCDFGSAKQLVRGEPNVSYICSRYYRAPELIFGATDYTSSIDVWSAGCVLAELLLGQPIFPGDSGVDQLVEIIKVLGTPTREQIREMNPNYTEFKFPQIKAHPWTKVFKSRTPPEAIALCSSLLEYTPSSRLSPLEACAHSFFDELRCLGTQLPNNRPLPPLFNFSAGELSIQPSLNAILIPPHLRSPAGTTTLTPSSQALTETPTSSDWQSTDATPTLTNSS
SR-BI uptake up: activators of SR-BI mediated DiI-HDL uptake, primary screen, ldlA[mSR-BI] CHO cells, DiI fluorescence | 3 h; 100 = double the neutral-control signal | activation, % at 12.5 µM | hit rate 0.096% among 320,000 | AID 504775, 2011;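 active means mean replicate activation of at least 60% and every replicate at or above 60%; inconclusive means mean or all-replicate condition met, but not both; inactive means mean below 60% and not all replicates reaching 60%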;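 further: 0% = median plate neutral-control signal and 100% = twice that signal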
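system = CHO ldlA[mSR-BI] cells, LDL receptor-null, SR-BI overexpressing | medium = Ham's F12 with 0.5% BSA, HEPES 25 mM, pH 7.4 | probe or stimulus = DiI-HDL 10 µg/mL | compound dosing = single-point compound dose | incubation = compound exposure 3 h, 37 °C | technique = DiI fluorescence, bottom read | read-out = cell-associated DiI fluorescence as measure of HDL uptake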
* hit, by the source's call; ? = inconclusive; / = no result shown. Most compounds without a hit are left out; they make up all but 1.1% or so of the library.

SMILES | SR-BI HDL uptake | GSK3B inh | CDK5 p35 inh | GSK3A inh | SR-BI uptake up
Cc1c(NC(=O)c2cc(-c3cccs3)nc3ccccc23)c(=O)n(-c2ccccc2)n1C | 77* | 4 | 1 | -7 | -77
COc1ccc(O)c(/C=N/Nc2nc(C)cc(-c3ccccc3)n2)c1 | 88* | -2 | 1 | -1 | -88
Cc1oc(-c2cc(F)ccc2F)nc1CN1CCN(c2ncnc3ccccc23)CC1 | 20 | 0 | -1 | 2 | -20
COc1ccc(-c2cc(C(F)(F)F)nc(SCCC(=O)N3CCCC3)n2)cc1 | 60 | 2 | -2 | 0 | -60
CCCN(CCC)c1ccc(/C=C/c2ccc3cc(OCC)ccc3n2)cc1 | 71* | 8 | 0 | -1 | -71
COc1ccc(CC(=O)Nc2ccc(/C(C)=N/NC(=O)c3ccc(OC)cc3OC)cc2)cc1 | 74* | 5 | 0 | -3 | -74
COc1cc(-c2nnc(-c3cccs3)o2)cc(OC)c1OC | 42 | 1 | 1 | -1 | -23
Cc1ccc(N2C(=O)N3[C@H](c4ccc(Br)cc4)[C@@H]4C(=O)N(C(C)(C)C)C(=O)[C@@H]4[C@]3(C)C2=O)cc1 | -24 | -4 | -1 | -1 | 24
O=c1cc(-c2ccc(O)cc2)oc2ccccc12 | 23 | 6 | 2 | 2 | -23
CCc1nnc(NC(=O)c2ccc(OC)c(S(=O)(=O)N3CCCC3)c2)s1 | 19 | / | -1 | -1 | -19
CC(=O)c1ccc(S(=O)(=O)Nc2ccccc2C(=O)NC2CC2)cc1 | -1 | / | -3 | -2 | 1
COc1ccc(-c2cc(C(=O)Nc3c(Cl)cc(Cl)cc3Cl)c3ccccc3n2)cc1OC | 47 | 2 | -3 | -2 | -47
Nc1nonc1-n1nnc(C(=O)N/N=C/c2ccccc2F)c1CN1CCc2ccccc21 | -4 | -50* | -5 | 0 | 4
O=C(c1ccccc1F)N(Cc1ccc2c(c1)OCO2)Cc1cc2cc3c(cc2n2nnnc12)OCO3 | 72* | -2 | 0 | / | /
C/C(=N\NC(=O)c1nnn(-c2nonc2N)c1-c1ccccc1)c1ccccc1O | 86* | 2 | -1 | 0 | -86
CCOC(=O)C1=C(COC(=O)/C=C/c2ccc(OCC)c(OC)c2)NC(=O)NC1C (configuration not stated) | 83* | -2 | -2 | 1 | -83
O=C(COC(=O)COc1ccccc1)Nc1ccc(Br)cc1F | -63 | / | -1 | 7 | 63*
CCCc1cc(CN(C)C(=O)CC2C(=O)NCCN2Cc2ccccc2C)[nH]n1 (configuration not stated) | 8 | 1 | 0 | 0 | -8
Cc1nc(NCCc2ccc(F)cc2)c(C#N)c(C)c1[N+](=O)[O-] | 43 | 0 | -3 | -2 | -43
O=C(Cn1nc(-c2ccccc2)ccc1=O)Nc1ccc(-n2cnnn2)cc1 | -116 | 1 | 2 | 1 | 116*
O=C(OCC(=O)c1c[nH]c2ccccc12)c1cccc([N+](=O)[O-])c1 | 13 | / | -1 | -4 | -13
CCOc1ccc(NC(=O)CN(C)C(=O)c2ccc(N3CCCCCC3)c([N+](=O)[O-])c2)cc1OCC | 86* | -3 | -2 | -4 | -86
Nc1nc(NCCO)nc(NCC2CCCO2)c1[N+](=O)[O-] (configuration not stated) | -9 | 1 | 3 | 80* | 9
CN(C)S(=O)(=O)c1ccc(N2CCCC2)c(C(=O)NNC(=O)c2ccc(F)cc2)c1 | -13 | / | 0 | -9 | 13
COc1ccc(O)c(C(=O)c2cnc3c(c2)c(C)nn3CCO)c1 | / | -1 | -2 | -1 | /
SMILES | SR-BI HDL uptake | GSK3B inh | CDK5 p35 inh | GSK3A inh | SR-BI uptake up
O=C1c2ccc(-c3ccc(Cl)c(C(F)(F)F)c3)cc2S(=O)(=O)c2cccc(C(=O)N3CCN(c4ccc(Cl)cn4)CC3)c21 | 91* | / | 0 | 0 | -91
COc1cc(NC(=O)c2ccc(Br)o2)ccc1NC(=O)c1ccccc1Cl | 83* | -2 | -3 | -2 | -83
CN(C)CCCNC(=O)/C=C/c1ccc2c(c1)OCO2 | -70 | -4 | 0 | 12 | 70*
CCN(CC)C(=O)/C(=C/c1ccc2c(c1)OCO2)NC(=O)c1ccc(Br)cc1 | 75* | 1 | 1 | 1 | -75
Cc1[nH]nc2c1C(c1cccc(O)c1)C1=C(CC(C)(C)CC1=O)N2 (configuration not stated) | / | -92* | 9 | 97* | /
CCOC(=O)C1CCN(C(=O)c2ccc(OCC(=O)Nc3ccc(OCC)cc3)c(OC)c2)CC1 | 83* | 1 | 0 | / | -83
COc1ccc(NC(=O)CCCNC(=O)Cn2cnc3sc(C)c(C)c3c2=O)c(OC)c1 | -1 | -2 | -1 | -1 | 1
CCOc1ccc(NC(=O)Cn2nnc(C(=O)NCCc3ccc(OC)c(OC)c3)c2N)cc1 | 74* | -2 | 0 | 0 | -74
CCN(CC)S(=O)(=O)c1cccc(C(=O)N/N=C/c2c(C)nn(-c3ccccc3)c2Cl)c1 | 73* | 0 | -1 | -2 | -73
COc1ccc(OC(C)C(=O)NC(C)c2ccccc2)cc1 (configuration not stated) | -4 | -2 | 1 | 3 | 4
COc1ccc(Cl)cc1NC(=O)c1ccco1 | 5 | 4 | -3 | -1 | -5
COc1ccc(C=O)cc1CSc1ncccc1C(=O)O | -14 | 1 | -2 | 2 | 14
Cc1cccc(NC(=O)CSc2nc3ccccc3c(=O)n2CC2CCCO2)c1 (configuration not stated) | 80* | / | 0 | 2 | -80
COc1ccccc1C(=O)NCCNc1nc2cc(C)cc(C)c2cc1C#N | 110* | 0 | -1 | -2 | -110
O=C(Nc1nc(-c2cccc3ccccc23)cs1)c1ccc2c(c1)S(=O)(=O)c1ccccc1C2=O | 73* | -4 | 3 | 0 | -73
Cc1nc(-c2ccc(NC(=O)c3ccc(Br)o3)cc2)cs1 | 14 | 0 | 2 | -1 | -14
COC(=O)NC(=C(Cl)Cl)S(=O)(=O)c1ccccc1 | -73 | / | 0 | -1 | 73*
Oc1[nH]c2ccccc2c1N=Nc1nc(Nc2ccccc2)nc(N2CCOCC2)n1 | / | 1 | 1 | -3 | /
CCn1nc(C)c(/C=N/NC(=O)c2ccc3c(c2)c(C)c(C)n3Cc2ccccc2)c1C | 79* | -5 | -1 | -3 | -79
COc1cc(/C=C(\C#N)c2nc3ccccc3[nH]2)ccc1Oc1ccc([N+](=O)[O-])cn1 | 74* | -2 | 2 | 1 | -74
COc1ccc(Cl)cc1NC(=O)Cn1c(C)csc1=O | -7 | / | -3 | 1 | 7
CC(C)Oc1ccc(CNC(=O)CCC(=O)N2CCSc3ccccc32)cc1 | -4 | 1 | -1 | 3 | 4
CCn1c(SCC(=O)Nc2ccc(Br)cn2)nnc1C1CC1 | -19 | -52* | 0 | 23 | 19
